# Experimental data as given in ChEMBL document CHEMBL4270544, “Design, synthesis and biological evaluation of a novel tubulin inhibitor 7a3 targeting the colchicine binding site” (Eur J Med Chem, 2018).
# Activity calls are given as the source filed them. No cut-off for these calls is given here.
# Columns and labels:
# SK-OV-3 [1] = experiment: Antiproliferative activity against human SKOV3 cells after 72 hrs by CCK8 assay; assay type: functional, cell-based; settings: SK-OV-3, 72 h
# Summary of the method: (§1)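 CCK-8 proliferation assay with CA-4 as positive control. IC50 is the concentration giving 50% inhibition of proliferation. Mean ± SEM from three independent experiments.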
# MDA-MB-231 = experiment: Antiproliferative activity against human MDA-MB-231 cells after 72 hrs by CCK8 assay; assay type: functional, cell-based; settings: MDA-MB-231, 72 h; summary of the method: as §1
# HeLa = experiment: Antiproliferative activity against human HeLa cells after 72 hrs by CCK8 assay; assay type: functional, cell-based; summary of the method: as §1
# MCF7 = experiment: Antiproliferative activity against human MCF7 cells after 72 hrs by CCK8 assay; assay type: functional, cell-based; settings: MCF7, 72 h; summary of the method: as §1
# A549 = experiment: Antiproliferative activity against human A549 cells after 72 hrs by CCK8 assay; assay type: functional, cell-based; settings: A549, 72 h; summary of the method: as §1
# CT26 = experiment: Antiproliferative activity against mouse CT26 cells after 72 hrs by CCK8 assay; assay type: functional, cell-based; settings: CT26, 72 h; summary of the method: as §1
# Bos taurus = species: Bos taurus; experiment: Inhibition of bovine MAP-rich tubulin polymerization at 10 uM measured every 1 min for 30 mins relative to control
# Summary of the method: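 Purified tubulin polymerization followed at 37 °C by absorbance at 340 nm, read every 1 min for 30 min. Test concentrations 2.5, 10 and 40 µM. CA-4 at 10 µM served as positive control and DMSO (1%, v/v) as vehicle. Polymerization is expressed relative to the vehicle group.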
# SK-OV-3 [2] = experiment: Antimigratory activity against human SKOV3 cells assessed as wound closure at 80 nM after 24 hrs by microscopy based scratch wound assay (reference value: 79.5 +/- 2.8%); assay type: functional
# SK-OV-3 [3] = experiment: Antimigratory activity against human SKOV3 cells assessed as number of migrated cells at 50 nM after 24 hrs by crystal violet staining based transwell migration assay (reference value: 49.3 to 50.7); assay type: functional
# SK-OV-3 [4] = experiment: Antimigratory activity against human SKOV3 cells assessed as wound closure at 160 nM after 24 hrs by microscopy based scratch wound assay (reference value: 79.5 +/- 2.8%); assay type: functional
# SK-OV-3 [5] = experiment: Antimigratory activity against human SKOV3 cells assessed as number of migrated cells at 25 nM after 24 hrs by crystal violet staining based transwell migration assay (reference value: 49.3 to 50.7); assay type: functional
# SK-OV-3 [6] = experiment: Antimigratory activity against human SKOV3 cells assessed as number of migrated cells at 100 nM after 24 hrs by crystal violet staining based transwell migration assay (reference value: 49.3 to 50.7); assay type: functional
IC50 (SK-OV-3 [1]),IC50 (MDA-MB-231),SMILES,further results
24200 nM,20800 nM,COc1cc(-c2nn(C(C)(C)C)c(N)c2-c2ccc(SC)cc2)cc(OC)c1OC,–
155 nM,307 nM,COc1cc(-c2nn(C)cc2-c2ccc(SC)cc2)cc(OC)c1OC,–
14700 nM,18400 nM,COc1ccc(-n2nc(-c3cc(OC)c(OC)c(OC)c3)c(-c3ccc(OC)c(F)c3)c2N)cc1,–
14000 nM,7050 nM,COc1ccc(-n2nc(-c3cc(OC)c(OC)c(OC)c3)c(-c3ccc(SC)cc3)c2N)cc1,–
438 nM,748 nM,COc1cc(-c2nn(C)c(N)c2-c2ccc(SC)cc2)cc(OC)c1OC,–
1210 nM,2010 nM,CCOc1ccc(-c2c(-c3cc(OC)c(OC)c(OC)c3)nn(-c3ccc(OC)cc3)c2N)cc1,–
33200 nM,24600 nM,COc1ccc(-c2c(-c3cc(OC)c(OC)c(OC)c3)nn(-c3ccc(F)cc3)c2N)cc1F,–
89 nM,166 nM,COc1ccc(-c2cn(C)nc2-c2cc(OC)c(OC)c(OC)c2)cc1,–
40300 nM,31300 nM,COc1ccc(-c2c(-c3cc(OC)c(OC)c(OC)c3)nn(C(C)(C)C)c2N)cc1,–
7370 nM,22900 nM,COc1cc(-c2nn(-c3ccc(F)cc3)c(N)c2-c2ccc(SC)cc2)cc(OC)c1OC,–
69 nM,74 nM,COc1ccc(-c2cnn(C)c2-c2cc(OC)c(OC)c(OC)c2)cc1,–
55 nM,41 nM,COc1ccc(-c2cn(C)nc2-c2cc(OC)c(OC)c(OC)c2)cc1F,IC50 (HeLa): 28.8 nM; IC50 (MCF7): 37.2 nM; IC50 (A549): 141 nM; IC50 (CT26): 58.7 nM
1120 nM,2570 nM,CCOc1ccc(-c2c(-c3cc(OC)c(OC)c(OC)c3)nn(C(C)(C)C)c2N)cc1,–
19000 nM,15900 nM,COc1ccc(-c2c(-c3cc(OC)c(OC)c(OC)c3)nn(-c3ccc(OC)cc3)c2N)cc1,–
2830 nM,1660 nM,CCOc1ccc(-c2c(-c3cc(OC)c(OC)c(OC)c3)nn(-c3ccc(F)cc3)c2N)cc1,–
28900 nM,33700 nM,COc1ccc(-c2c(-c3cc(OC)c(OC)c(OC)c3)nn(-c3ccc(F)cc3)c2N)cc1,–
43 nM,72 nM,CCOc1ccc(-c2cnn(C)c2-c2cc(OC)c(OC)c(OC)c2)cc1,IC50 (HeLa): 93.1 nM; IC50 (MCF7): 39.9 nM; IC50 (A549): 99 nM; IC50 (CT26): 165 nM
52 nM,41 nM,COc1cc(-c2c(-c3ccc(SC)cc3)cnn2C)cc(OC)c1OC,–
16900 nM,29500 nM,COc1ccc(-c2c(-c3cc(OC)c(OC)c(OC)c3)nn(C(C)(C)C)c2N)cc1F,–
338 nM,490 nM,CCOc1ccc(-c2c(-c3cc(OC)c(OC)c(OC)c3)nn(C)c2N)cc1,–
66 nM,57 nM,COc1ccc(-c2cnn(C)c2-c2cc(OC)c(OC)c(OC)c2)cc1F,IC50 (HeLa): 112 nM; IC50 (MCF7): 113 nM; IC50 (A549): 187 nM; IC50 (CT26): 151 nM
16300 nM,31100 nM,COc1ccc(-c2c(-c3cc(OC)c(OC)c(OC)c3)nn(C)c2N)cc1,–
31800 nM,36400 nM,COc1ccc(-c2c(-c3cc(OC)c(OC)c(OC)c3)nn(C)c2N)cc1F,–

SMILES,IC50 (SK-OV-3 [1]),IC50 (MDA-MB-231),further results
COc1ccc(/C=C\c2cc(OC)c(OC)c(OC)c2)cc1O [COMBRETASTATIN A4],5.9 nM,4.5 nM,IC50 (HeLa): 14.2 nM; inhibition (Bos taurus): Active; Activity (SK-OV-3 [2]): 41.9%; IC50 (MCF7): 39.1 nM; Activity (SK-OV-3 [3]): 20.7; IC50 (A549): 94.3 nM; Activity (SK-OV-3 [4]): 29.2%; IC50 (CT26): 45.1 nM; Activity (SK-OV-3 [5]): 26.3; Activity (SK-OV-3 [6]): 18.3
